An excerpt weighted towards active compounds, which were near 2.8% of everything screened.
MC4R barr agon = MC4R agonists recruiting beta-arrestin, primary screen, cell-based, luminescence, agonist arm of biased-ligand search | Melanocortin receptor 4 (Homo sapiens), P32245 | U2OS MC4R beta-arrestin complementation; percent of melanotan II response, DMSO zero | activation, % at 8.9 µM | actives 0.98% (n = 360,000);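 active = activation above a per-plate cutoff, the mean activation of sample wells on that plate plus 3 SD, cut at about 8% in these data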
EBI2 antag = EBI2 receptor antagonists, beta-arrestin recruitment, primary screen, cell-based, luminescence, 7a,25-OHC stimulation, uHTS; AID 651636, 2012; G-protein coupled receptor 183 (Homo sapiens), P32249; actives 0.81% (n = 360,000); 7a,25-OHC stimulated; inhibition, % at 5 µM; in the data active = inhibition above about 38%;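 note: enzyme fragment complementation signal reports receptor beta-arrestin coupling in cells; 0% = agonist plus DMSO wells and 100% = wells without agonist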
Target sequence (P32249 whole entry, looked up, the tested form may be a part): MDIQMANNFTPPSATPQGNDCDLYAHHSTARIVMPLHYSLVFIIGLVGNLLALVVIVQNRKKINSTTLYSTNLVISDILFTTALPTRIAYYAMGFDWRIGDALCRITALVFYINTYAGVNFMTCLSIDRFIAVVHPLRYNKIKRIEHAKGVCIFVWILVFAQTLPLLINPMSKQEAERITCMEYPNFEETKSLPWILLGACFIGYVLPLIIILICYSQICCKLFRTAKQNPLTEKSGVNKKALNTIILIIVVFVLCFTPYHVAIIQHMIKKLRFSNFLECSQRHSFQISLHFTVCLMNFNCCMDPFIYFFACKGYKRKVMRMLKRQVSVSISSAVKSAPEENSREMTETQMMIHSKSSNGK
m5-HT2A agonist = mouse Htr2a agonists via beta-arrestin recruitment, primary screen, cell-based, luminescence. activation, % at 7.6 µM. CHO-K1 mHTR2A beta-arrestin complementation; percent of 30 µM serotonin response. 5-hydroxytryptamine receptor 2A (Mus musculus), P35363. actives 0.66% (n = 360,000);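 active = activation above a run cutoff, the mean activation of all tested compounds plus 3 SD, cut at about 14% in these data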;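 note: 0% = plate median of compound wells and 100% = 30 µM serotonin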
MC4R antagonist = MC4R antagonists of cAMP signaling, primary screen, cell-based, TR-FRET, antagonist arm of biased-ligand search. MC4R-expressing cells, MTII-stimulated cAMP, LANCE TR-FRET. actives 0.48% (n = 360,000). Melanocortin receptor 4 (Homo sapiens), P32245. inhibition, % at 6.5 µM. AID 540295, 2011;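 active = inhibition above its plate's cutoff, the mean of tested wells on that plate plus 3 SD, cut at about 29% in these data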;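 note: 0% = Melanotan II alone and 100% = Melanotan II plus saturating MCL0020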
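Assay system: U2OS cells stably expressing human melanocortin 4 receptor (MC4R) / Dosing: 6.5 µM / Timing: compound 30 min, challenge 1 h, detection 1 h / Measured by: Eu-cAMP/anti-cAMP TR-FRET, emission 671 nm / Replicates: singlicate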
MC4R barr ag = MC4R beta-arrestin agonists, retest, confirmation, cell-based, luminescence, U2OS. shares compounds with MC4R barr agon. U2OS MC4R beta-arrestin recruitment; scaled DMSO 0%, Melanotan II 100%. activation, % at 8.9 µM. actives 31% (n = 2,400). AID 602192, 2012;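 active = mean activation across replicates above the hit cutoff set in the earlier primary screen, cut at about 8% in these data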
MOR DOR agonist = agonists of MOR-DOR heterodimerization, counter-screen for MC4R biased agonist project, cell-based, luminescence; shares compounds with MC4R barr agon; U2OS PathHunter beta-arrestin, beta-gal luminescence; percent of deltorphin B response, DMSO zero; activation, % at 9.2 µM; actives 5.8% (n = 2,400);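 active = mean activation across replicates exceeds the hit threshold derived in the earlier primary screen, cut at about 18% in these data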;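 note: 100% = deltorphin B at 0.9 µM final and 0% = DMSO alone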
An asterisk follows results filed as active; nt = not tested or not shown; ! = not confirmed by another sample.

SMILES	MC4R barr agon	EBI2 antag	m5-HT2A agonist	MC4R antagonist	MC4R barr ag	MOR DOR agonist
Cc1c(S(=O)(=O)N2CCN(c3ccccc3)CC2)c(=O)n(C)c(=O)n1C	-1	-11	-1	9	nt	nt
O=c1[nH]c2ccccc2nc1-c1nnnn1Cc1ccccc1	nt	2	-5	nt	nt	nt
CC(C)CCCCCCCCCCCCC(=O)NCC(=O)NC1C(C)OC(Nc2ncnc3nc[nH]c23)C(O)C1O (stereo not given)	16*	8	0	7	11*	28*
CCOC(=O)c1ccc(Nc2nc(C)nc3c2nnn3Cc2ccccc2)cc1	20*	-18	5	4	3	6
COC(=O)c1ccc2nc(-c3ccc(C)cc3)c(Cc3ccsc3)n2c1	nt	20	-4	nt	nt	nt
O=C(CCN1C(=O)/C(=C\c2ccccc2)SC1=S)NNC(=O)c1ccccc1O	10*	7	-5	-2	3	3
CC(=O)Nc1cc(-c2ccccc2)cn2c(-c3ccc(F)c(Cl)c3)cnc12	22*	29	-3	-3	21*	4
Clc1ccc(CN2CCc3c([nH]c4ccccc34)C2)cc1Cl	15*	16	3	8	45*	23*
COC(=O)c1cc(Nc2cc(C)c3ccc(O)cc3n2)cc(C(=O)OC)c1	3	-10	3	-16	nt	nt
CCN1CCN(c2ccc(NC(=O)COc3ccc(Cl)cc3C)cc2)CC1	0	-20	-10	0	nt	nt
CC(C)c1ccc(/C=N/n2nnnc2Nc2ccccc2)cc1	11*	3	6	13	15*	7
COc1ccc(-c2cc(C(=O)Nc3cnn(Cc4ccccc4C)c3)no2)cc1OC	12*	-3	-2	-1	3	9
CCC(Oc1cc(Cl)ccc1Cl)C(=O)NN1C(=O)C2C3CCC(C3=C(C)C)C2C1=O (stereo not given)	9.9*	-4	-2	4	6	8
CCOc1ccc(CNC(=O)Cn2c(=O)c3cccn3c3ccccc32)cc1	22*	9	-3	5	2	3
CCOc1ccc(OCCSc2nc3ccccc3c(=O)[nH]2)cc1	9.6*	-12	-3	1	0	7
CCOC(=O)[C@H]1[C@H]2COc3ccc(Br)cc3[C@H]2N2C(=O)CN(Cc3ccc(C)cc3)C(=O)[C@@]12C	2	1	10	1	nt	nt
Cc1ccc(-c2nnn(CC(=O)N(CC(=O)NC3CCCC3)c3ccc(F)c(Cl)c3)n2)o1	10*	5	6	6	1	5
O=C(NCc1ccccc1)N1CCN(c2ccc(Cl)c(Cl)c2)CC1	22*	17	18*	2	1	5
O=C(COC(=O)c1cccc(O)c1)Nc1ccc(N2CCOCC2)cc1	-1	6	-4	8	nt	nt
CC(=O)Nc1ccc(S(=O)(=O)Nc2nnc(C)s2)cc1	-2	1	2	-3	nt	nt
Nc1ncnc(N)c1NC(=O)c1cc(Cl)c(OCc2ccccc2)c(Cl)c1	-1	1	3	-3	nt	nt
CCOC(=O)Cc1ccc(NC(=O)c2cccc([N+](=O)[O-])c2)cc1	-2	-6	-1	9	nt	nt
COc1ccc(CCNC(=O)c2ccc(OCc3c(C)noc3C)c(OC)c2)cc1	-1	-5	4	1	nt	nt
Cn1c(CNC(=O)c2ccc(Cl)cc2)nnc1SCC(=O)Nc1sc2c(c1C#N)CCCC2	17*	10	-6	-1	1	4
Cc1nnn(-c2nonc2N)c1C(=O)N/N=C/c1ccccc1O	10*	1	-1	7	1	4
COC(=O)N1C2CCCCC2=NN(c2ccccc2)N1C(=O)OC (stereo not given)	nt	-10	-4	nt	nt	nt
COc1cc(OC)c2c(-c3ccccc3)cc(=O)oc2c1C(CCN1CCOCC1)c1ccc2c(c1)OCO2 (stereo not given)	-2	11	-3	7	nt	nt

Source: PubChem (several laboratories)
